Test results from ChEMBL document CHEMBL1139976, “Liver X receptor antagonists with a phthalimide skeleton derived from thalidomide-related glucosidase inhibitors” (Bioorg Med Chem Lett, 2007).
Active and inactive are the calls of the source. No cut-off for these calls is given here.

Columns and labels:
[1] = Inhibition of alpha glucosidase; design: species or system Homo sapiens
Summary of the method: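 The enzyme (25 mU/mL) was preincubated with a range of compound concentrations in 10 mM phosphate buffer, pH 7.2, at 37 °C for 10 min. p-Nitrophenyl-alpha-D-glucopyranoside was then added to 0.16 mM final and incubated 30 min at 37 °C. The reaction was basified with 0.5 M Na2CO3 and released p-nitrophenol read at 400 nm. IC50 values were derived.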

[2] = target: T1, Oxysterols receptor LXR-alpha (Homo sapiens) (UniProt Q13133); assay: Antagonist activity at human recombinant LXRalpha expressed in HEK293 cells assessed as inhibition of T0901317-induced transcriptional activation at 100 uM by luciferase assay; format: functional, cell-based
T1 sequence (whole entry): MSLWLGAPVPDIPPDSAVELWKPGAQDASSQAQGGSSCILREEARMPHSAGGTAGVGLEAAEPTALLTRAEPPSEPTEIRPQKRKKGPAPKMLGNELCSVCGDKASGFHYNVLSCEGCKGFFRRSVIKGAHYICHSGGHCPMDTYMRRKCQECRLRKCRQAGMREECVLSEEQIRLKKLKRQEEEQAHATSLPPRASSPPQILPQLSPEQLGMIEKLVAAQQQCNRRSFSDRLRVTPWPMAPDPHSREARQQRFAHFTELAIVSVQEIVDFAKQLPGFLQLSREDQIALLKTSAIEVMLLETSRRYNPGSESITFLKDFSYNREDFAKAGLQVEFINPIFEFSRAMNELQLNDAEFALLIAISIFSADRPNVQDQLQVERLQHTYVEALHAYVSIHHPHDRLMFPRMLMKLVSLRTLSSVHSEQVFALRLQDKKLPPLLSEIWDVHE
Summary of the method: (§1)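 GAL4 DNA-binding domain fused to human LXR (alpha or beta) as receptor plasmid, TK-MH100x4-LUC reporter, and CMX beta-galactosidase for normalization. HEK293 cells in DMEM with 5% FBS, 37 °C, 5% CO2. Transfected by calcium phosphate coprecipitation. Compounds added 8 h post-transfection together with 0.1 µM T0901317, whose response alone was set as 100%. Luciferase read on a luminometer. Three repeats, normalized averages.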

[3] = target: T2, Oxysterols receptor LXR-beta (Homo sapiens) (UniProt P55055); assay: Antagonist activity at human recombinant LXRbeta expressed in HEK293 cells assessed as inhibition of T0901317-induced transcriptional activation at 100 uM by luciferase assay; format: functional, cell-based; summary of the method: as §1
T2 sequence (whole entry): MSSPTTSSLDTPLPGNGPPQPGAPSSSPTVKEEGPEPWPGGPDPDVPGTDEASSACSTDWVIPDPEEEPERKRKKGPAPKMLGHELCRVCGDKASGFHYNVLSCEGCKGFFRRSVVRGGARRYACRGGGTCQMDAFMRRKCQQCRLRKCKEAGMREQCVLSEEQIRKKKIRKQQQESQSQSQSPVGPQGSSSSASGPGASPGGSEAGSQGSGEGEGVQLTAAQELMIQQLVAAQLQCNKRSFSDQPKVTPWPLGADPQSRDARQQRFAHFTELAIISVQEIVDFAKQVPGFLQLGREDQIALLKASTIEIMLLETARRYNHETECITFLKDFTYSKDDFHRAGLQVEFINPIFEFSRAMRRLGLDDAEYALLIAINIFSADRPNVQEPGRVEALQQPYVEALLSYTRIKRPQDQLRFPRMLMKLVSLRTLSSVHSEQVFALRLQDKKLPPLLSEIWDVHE

Homo sapiens [4] = organism: Homo sapiens; assay: Inhibition of dipeptidylpeptidase 4
HEK293 = assay: Cytotoxicity against HEK293 cells at 100 uM; format: cell-based; conditions: human, hek293, 100 µM
Homo sapiens [5] = organism: Homo sapiens; assay: Inhibition of maltase
[6] = target: T3, Oxysterols receptor LXR-alpha (Homo sapiens, UniProt Q13133); assay: Antagonist activity at human recombinant LXRalpha expressed in HEK293 cells assessed as inhibition of T0901317-induced transcriptional activation by luciferase assay; format: functional, cell-based
T3 sequence (Q13133 whole entry): T1 sequence (whole entry)

[7] = target: T4, Oxysterols receptor LXR-beta (Homo sapiens, UniProt P55055); assay: Antagonist activity at human recombinant LXRbeta expressed in HEK293 cells assessed as inhibition of T0901317-induced transcriptional activation by luciferase assay; format: functional, cell-based
T4 sequence (P55055 whole entry): T2 sequence (whole entry)

Row | Compound | IC50 [1] | inhibition [2] | inhibition [3] | other results
1 | O=C1c2c(Cl)c(Cl)c(Cl)c(Cl)c2C(=O)N1CCCCCCCCCCc1ccccc1 | 6.8 µM |  |  | Activity [2]: inactive; Activity [3]: inactive
2 | O=C1c2cc(Cl)c(Cl)cc2C(=O)N1CCCCc1ccccc1 |  | 50% | 35% | 
3 | O=C1c2c(Cl)c(Cl)c(Cl)c(Cl)c2C(=O)N1CCCCc1ccccc1 | 2 µM | 53% | 49% | 
4 | O=C1c2ccc(Cl)cc2C(=O)N1CCCCc1ccccc1 |  | 66% | 45% | 
5 | O=C1c2ccccc2C(=O)N1c1ccccc1CCc1ccccc1 | 16.2 µM |  |  | Activity (Homo sapiens [4]): inactive; Activity (HEK293): 48%; Activity (Homo sapiens [5]): inactive
6 | CCCCCCc1ccccc1N1C(=O)c2ccccc2C1=O | 24.7 µM |  |  | IC50 [6]: 13 µM; Activity (Homo sapiens [4]): inactive; Activity (HEK293): 57%; IC50 [7]: 65 µM; Activity (Homo sapiens [5]): inactive
7 | O=C1c2c(Cl)c(Cl)c(Cl)c(Cl)c2C(=O)N1c1ccccc1 | 2.6 µM |  |  | Activity [2]: inactive; Activity [3]: inactive
8 | O=C1c2c(Cl)c(Cl)c(Cl)c(Cl)c2C(=O)N1CCc1ccccc1 | 6 µM | 38% | 38% | 
9 | O=C1c2c(Cl)c(Cl)c(Cl)c(Cl)c2C(=O)N1CCCc1ccccc1 | 4.5 µM | 59% | 52% | 
10 | O=C1c2c(Cl)c(Cl)c(Cl)c(Cl)c2C(=O)N1CCCCCc1ccccc1 | 3.5 µM | 42% | 3% | 
11 | CC(C)c1cccc(C(C)C)c1N1C(=O)c2c(Cl)c(Cl)c(Cl)c(Cl)c2C1=O | 2.4 µM | 61% | 49% | 
12 | O=C1c2c(Cl)c(Cl)c(Cl)c(Cl)c2C(=O)N1Cc1ccccc1 | 10.9 µM | 60% | 51% | 
13 | CC(C)c1cccc(C(C)C)c1N1C(=O)c2ccccc2C1=S | 8 µM | 94% | 92% | Activity (Homo sapiens [4]): Active; Activity (HEK293): 73%; Activity (Homo sapiens [5]): Active
